{"source": "paper PMC9043576", "about": "(RSC Advances, 2021)", "key": {"DPP-4": {"biological_target": "DPP-4 (Homo sapiens, UniProt P27487)", "sequence (P27487 whole entry)": "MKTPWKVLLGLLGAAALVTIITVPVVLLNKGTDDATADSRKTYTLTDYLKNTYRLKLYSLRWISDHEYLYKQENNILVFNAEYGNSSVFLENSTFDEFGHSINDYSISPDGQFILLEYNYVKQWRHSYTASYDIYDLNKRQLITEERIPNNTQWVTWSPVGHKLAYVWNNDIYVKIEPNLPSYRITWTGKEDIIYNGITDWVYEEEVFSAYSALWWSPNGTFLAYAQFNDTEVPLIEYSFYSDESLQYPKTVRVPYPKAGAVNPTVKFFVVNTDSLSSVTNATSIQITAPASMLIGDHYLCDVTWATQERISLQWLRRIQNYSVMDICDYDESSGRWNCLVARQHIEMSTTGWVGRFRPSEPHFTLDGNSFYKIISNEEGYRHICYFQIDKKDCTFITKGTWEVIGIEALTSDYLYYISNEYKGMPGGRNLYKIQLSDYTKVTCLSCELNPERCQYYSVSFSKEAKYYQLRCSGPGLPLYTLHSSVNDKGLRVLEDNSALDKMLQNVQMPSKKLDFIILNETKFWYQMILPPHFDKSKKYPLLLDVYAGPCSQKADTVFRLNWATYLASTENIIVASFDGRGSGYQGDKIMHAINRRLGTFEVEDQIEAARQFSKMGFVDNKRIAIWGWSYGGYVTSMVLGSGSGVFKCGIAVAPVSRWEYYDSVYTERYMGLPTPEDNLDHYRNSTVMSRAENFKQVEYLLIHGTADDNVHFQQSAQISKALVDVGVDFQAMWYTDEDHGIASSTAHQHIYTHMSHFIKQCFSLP", "test": "biochemical", "format": "biochemical", "conditions": "for DPP-4 suppression activity (in words): human recombinant DPP-4; for pIC50: Experimental PIC50, pIC50 = −log IC50, QSAR training set"}, "[1]": {"tested_on": "high-fat diet-fed/streptozotocin (HFD/STZ) induced T2DM male albino mice", "test": "Acute hypoglycemic activity, intraperitoneal glucose tolerance test", "format": "in vivo", "conditions": "IPGTT, diabetic mice, mean ±SD; for Blood glucose level (1 h): single dose 10 mg kg^−1, 1 h; for Blood glucose level (2 h): single dose 10 mg kg^−1, 2 h; for Blood glucose level (3 h): single dose 10 mg kg^−1, 3 h; for Blood glucose level (6 h): single dose 10 mg kg^−1, 6 h", "method_in_brief": "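Diabetic male albino mice (high-fat diet-fed/streptozotocin-induced T2DM) received a single 10 mg kg−1 dose of test compound; the IPGTT was then run. Blood glucose (mg dl−1) was read at 1, 2, 3 and 6 h. The groups were normal control, untreated STZ-diabetic control and treated animals, with n = 4 per group. Values are mean ±SD.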"}, "DPP-9": {"biological_target": "DPP-9 (Homo sapiens, UniProt Q86TI2)", "sequence (Q86TI2 whole entry)": "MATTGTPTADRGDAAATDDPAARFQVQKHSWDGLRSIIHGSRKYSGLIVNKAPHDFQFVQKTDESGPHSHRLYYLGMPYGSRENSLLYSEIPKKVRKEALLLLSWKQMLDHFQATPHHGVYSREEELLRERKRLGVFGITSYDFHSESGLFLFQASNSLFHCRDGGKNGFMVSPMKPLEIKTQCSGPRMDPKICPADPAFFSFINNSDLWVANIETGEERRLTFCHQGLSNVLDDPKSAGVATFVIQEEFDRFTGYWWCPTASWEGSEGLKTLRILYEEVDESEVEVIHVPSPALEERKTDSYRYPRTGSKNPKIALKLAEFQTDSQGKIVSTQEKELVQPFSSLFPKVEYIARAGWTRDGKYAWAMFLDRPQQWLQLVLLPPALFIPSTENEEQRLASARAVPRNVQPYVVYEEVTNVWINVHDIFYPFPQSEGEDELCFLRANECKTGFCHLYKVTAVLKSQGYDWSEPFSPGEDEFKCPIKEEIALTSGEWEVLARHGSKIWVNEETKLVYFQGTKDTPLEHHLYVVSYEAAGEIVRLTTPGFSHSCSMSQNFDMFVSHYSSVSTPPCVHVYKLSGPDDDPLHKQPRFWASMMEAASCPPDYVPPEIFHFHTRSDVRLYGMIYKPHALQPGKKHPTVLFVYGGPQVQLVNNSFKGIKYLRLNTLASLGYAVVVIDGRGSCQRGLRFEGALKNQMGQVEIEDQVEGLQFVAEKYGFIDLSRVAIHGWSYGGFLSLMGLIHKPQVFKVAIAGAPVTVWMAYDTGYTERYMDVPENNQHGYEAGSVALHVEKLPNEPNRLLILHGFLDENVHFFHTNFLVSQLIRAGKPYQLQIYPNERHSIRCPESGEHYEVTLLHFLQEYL", "test": "In vitro DPP-9 selectivity assay, fluorescence-based", "format": "biochemical"}, "[2]": {"tested_on": "normal hTERT-RPE1 cell line", "test": "Cytotoxicity bioassay", "format": "cell-based", "conditions": "MTT"}, "DPP-8": {"biological_target": "DPP-8 (Homo sapiens, UniProt Q6V1X1)", "sequence (Q6V1X1 whole entry)": "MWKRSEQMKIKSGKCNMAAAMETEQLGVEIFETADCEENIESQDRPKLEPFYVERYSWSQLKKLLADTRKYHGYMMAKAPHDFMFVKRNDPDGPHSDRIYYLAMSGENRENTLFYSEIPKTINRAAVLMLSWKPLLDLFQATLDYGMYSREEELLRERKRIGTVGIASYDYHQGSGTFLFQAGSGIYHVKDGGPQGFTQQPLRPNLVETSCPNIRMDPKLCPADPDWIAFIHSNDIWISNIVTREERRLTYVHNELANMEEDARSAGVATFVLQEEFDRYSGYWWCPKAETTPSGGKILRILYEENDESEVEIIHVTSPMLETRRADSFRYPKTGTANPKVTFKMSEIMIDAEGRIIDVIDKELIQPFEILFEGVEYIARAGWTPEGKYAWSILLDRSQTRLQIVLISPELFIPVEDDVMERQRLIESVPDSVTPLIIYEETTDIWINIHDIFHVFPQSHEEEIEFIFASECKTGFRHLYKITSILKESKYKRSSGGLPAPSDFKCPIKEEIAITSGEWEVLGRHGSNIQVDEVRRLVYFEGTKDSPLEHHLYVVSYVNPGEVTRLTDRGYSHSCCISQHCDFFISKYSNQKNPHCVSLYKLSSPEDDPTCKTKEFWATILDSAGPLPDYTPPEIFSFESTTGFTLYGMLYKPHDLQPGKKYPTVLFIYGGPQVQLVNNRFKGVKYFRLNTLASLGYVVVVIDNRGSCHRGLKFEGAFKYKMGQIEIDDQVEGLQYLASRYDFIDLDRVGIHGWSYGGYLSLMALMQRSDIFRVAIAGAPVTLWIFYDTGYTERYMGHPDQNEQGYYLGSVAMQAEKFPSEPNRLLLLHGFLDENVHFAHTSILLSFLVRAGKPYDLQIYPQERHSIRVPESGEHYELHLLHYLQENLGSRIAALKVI", "test": "In vitro DPP-8 selectivity assay, fluorescence-based", "format": "biochemical"}}, "note": "pIC50: −log10 of the molar value. Entries after “also recorded” stand apart in the source; their conditions may differ.", "data": [{"compound": "Cn1c(=O)c(=O)n(C)c2cc(S(=O)(=O)Nc3nccs3)ccc21", "note": "[Compound 6a, 1,4-Dimethyl-2,3-dioxo-N-(thiazol-2-yl)-1,2,3,4-tetrahydroquinoxaline-6-sulfonamide]", "values": [{"measurement": "DPP-4 suppression activity (in words)", "setting": "DPP-4", "value": "inactive; also recorded: completely lost"}]}, {"compound": "CC(=O)c1ccc(NS(=O)(=O)c2ccc3c(c2)n(C)c(=O)c(=O)n3C)cc1", "note": "[Compound 6b, N-(4-Acetylphenyl)-1,4-dimethyl-2,3-dioxo-1,2,3,4-tetrahydroquinoxaline-6-sulfonamide]", "values": [{"measurement": "Blood glucose level (1 h)", "setting": "[1]", "value": "235.64 ± 4.25", "unit": "mg/dL"}, {"measurement": "Blood glucose level (2 h)", "setting": "[1]", "value": "127.33 ± 7.15", "unit": "mg/dL"}, {"measurement": "Blood glucose level (3 h)", "setting": "[1]", "value": "95.67 ± 6.21", "unit": "mg/dL"}, {"measurement": "Blood glucose level (6 h)", "setting": "[1]", "value": "96.24 ± 4.29", "unit": "mg/dL"}]}, {"compound": "Cn1c(=O)c(=O)n(C)c2cc(S(=O)(=O)Nc3ccc(C(=O)O)cc3)ccc21", "note": "[Compound 6c, 4-(1,4-Dimethyl-2,3-dioxo-1,2,3,4-tetrahydroquinoxaline-6-sulfonamido)benzoic acid]", "values": [{"measurement": "Blood glucose level (1 h)", "setting": "[1]", "value": "220.59 ± 5.12", "unit": "mg/dL"}, {"measurement": "Blood glucose level (2 h)", "setting": "[1]", "value": "125.31 ± 3.47", "unit": "mg/dL"}, {"measurement": "Blood glucose level (3 h)", "setting": "[1]", "value": "90.68 ± 3.45", "unit": "mg/dL"}, {"measurement": "Blood glucose level (6 h)", "setting": "[1]", "value": "90.06 ± 7.25", "unit": "mg/dL"}]}, {"compound": "Cn1c(=O)c(=O)n(C)c2cc(S(=O)(=O)Nc3ccc(F)cc3)ccc21", "note": "[Compound 6d, N-(4-Fluorophenyl)-1,4-dimethyl-2,3-dioxo-1,2,3,4-tetrahydroquinoxaline-6-sulfonamide]", "values": [{"measurement": "Blood glucose level (1 h)", "setting": "[1]", "value": "226.33 ± 6.34", "unit": "mg/dL"}, {"measurement": "Blood glucose level (2 h)", "setting": "[1]", "value": "120.08 ± 4.11", "unit": "mg/dL"}, {"measurement": "Blood glucose level (3 h)", "setting": "[1]", "value": "99.33 ± 1.29", "unit": "mg/dL"}, {"measurement": "Blood glucose level (6 h)", "setting": "[1]", "value": "93.33 ± 6.11", "unit": "mg/dL"}]}, {"compound": "Cn1c(=O)c(=O)n(C)c2cc(S(=O)(=O)Nc3ccc(Br)cc3)ccc21", "note": "[Compound 6e, N-(4-Bromophenyl)-1,4-dimethyl-2,3-dioxo-1,2,3,4-tetrahydroquinoxaline-6-sulfonamide]", "values": [{"measurement": "pIC50", "setting": "DPP-4", "value": 9.14}, {"measurement": "Blood glucose level (1 h)", "setting": "[1]", "value": "222.09 ± 4.85", "unit": "mg/dL"}, {"measurement": "Blood glucose level (2 h)", "setting": "[1]", "value": "125.04 ± 3.26", "unit": "mg/dL"}, {"measurement": "Blood glucose level (3 h)", "setting": "[1]", "value": "95.28 ± 4.55", "unit": "mg/dL"}, {"measurement": "Blood glucose level (6 h)", "setting": "[1]", "value": "92.17 ± 8.45", "unit": "mg/dL"}]}, {"compound": "Cn1c(=O)c(=O)n(C)c2cc(S(=O)(=O)Nc3ccccc3S)ccc21", "note": "[Compound 6f, N-(2-Mercaptophenyl)-1,4-dimethyl-2,3-dioxo-1,2,3,4-tetrahydroquinoxaline-6-sulfonamide]", "values": [{"measurement": "Blood glucose level (1 h)", "setting": "[1]", "value": "218.00 ± 4.26", "unit": "mg/dL"}, {"measurement": "Blood glucose level (2 h)", "setting": "[1]", "value": "118.07 ± 8.21", "unit": "mg/dL"}, {"measurement": "Blood glucose level (3 h)", "setting": "[1]", "value": "97.09 ± 6.39", "unit": "mg/dL"}, {"measurement": "Blood glucose level (6 h)", "setting": "[1]", "value": "93.25 ± 7.49", "unit": "mg/dL"}]}, {"compound": "Cn1c(=O)c(=O)n(C)c2cc(S(=O)(=O)Nc3ccc(S(N)(=O)=O)cc3)ccc21", "note": "[Compound 7a, 1,4-Dimethyl-2,3-dioxo-N-(4-sulfamoylphenyl)-1,2,3,4-tetrahydroquinoxaline-6-sulfonamide]", "values": [{"measurement": "folds more potent DPP-4 inhibitory effect than Linagliptin", "setting": "DPP-4", "value": "1.2–1.6 folds"}, {"measurement": "pIC50", "setting": "DPP-4", "value": 9.21}, {"measurement": "Blood glucose level (1 h)", "setting": "[1]", "value": "251.29 ± 2.80", "unit": "mg/dL"}, {"measurement": "Blood glucose level (2 h)", "setting": "[1]", "value": "138.16 ± 9.23", "unit": "mg/dL"}, {"measurement": "Blood glucose level (3 h)", "setting": "[1]", "value": "122.08 ± 3.31", "unit": "mg/dL"}, {"measurement": "Blood glucose level (6 h)", "setting": "[1]", "value": "99.25 ± 4.35", "unit": "mg/dL"}]}, {"compound": "CC(=O)NNS(=O)(=O)c1ccc2c(c1)n(C)c(=O)c(=O)n2C", "note": "[Compound 9a, N′-Acetyl-1,4-dimethyl-2,3-dioxo-1,2,3,4-tetrahydroquinoxaline-6-sulfonohydrazide]", "values": [{"measurement": "pIC50", "setting": "DPP-9", "value": "< 4.00"}, {"measurement": "Inhibition% of normal hTERT-RPE1 cells", "setting": "[2]", "value": 20, "unit": "%"}, {"measurement": "Blood glucose level (1 h)", "setting": "[1]", "value": "237.40 ± 3.15", "unit": "mg/dL"}, {"measurement": "Blood glucose level (2 h)", "setting": "[1]", "value": "115.11 ± 4.25", "unit": "mg/dL"}, {"measurement": "Blood glucose level (3 h)", "setting": "[1]", "value": "97.12 ± 8.37", "unit": "mg/dL"}, {"measurement": "Blood glucose level (6 h)", "setting": "[1]", "value": "85.23 ± 1.69", "unit": "mg/dL"}, {"measurement": "pIC50", "setting": "DPP-8", "value": "< 4.00"}, {"measurement": "selectivity towards DPP-4 inhibition over DPP-8/9", "setting": "DPP-8; DPP-4 versus DPP-8/9", "value": "> 1000", "unit": "folds"}]}, {"compound": "Cn1c(=O)c(=O)n(C)c2cc(S(=O)(=O)NNC(=O)CCl)ccc21", "note": "[Compound 9b, N′-(2-Chloroacetyl)-1,4-dimethyl-2,3-dioxo-1,2,3,4-tetrahydroquinoxaline-6-sulfono hydrazide]", "values": [{"measurement": "Blood glucose level (1 h)", "setting": "[1]", "value": "223.89 ± 3.85", "unit": "mg/dL"}, {"measurement": "Blood glucose level (2 h)", "setting": "[1]", "value": "118.12 ± 5.95", "unit": "mg/dL"}, {"measurement": "Blood glucose level (3 h)", "setting": "[1]", "value": "89.12 ± 4.21", "unit": "mg/dL"}, {"measurement": "Blood glucose level (6 h)", "setting": "[1]", "value": "85.25 ± 2.12", "unit": "mg/dL"}]}, {"compound": "Cn1c(=O)c(=O)n(C)c2cc(S(=O)(=O)NNC(=O)c3ccccc3)ccc21", "note": "[Compound 9c, N′-Benzoyl-1,4-dimethyl-2,3-dioxo-1,2,3,4-tetrahydroquinoxaline-6-sulfonohydrazide]", "values": [{"measurement": "Blood glucose level (1 h)", "setting": "[1]", "value": "235.40 ± 3.85", "unit": "mg/dL"}, {"measurement": "Blood glucose level (2 h)", "setting": "[1]", "value": "120.11 ± 2.35", "unit": "mg/dL"}, {"measurement": "Blood glucose level (3 h)", "setting": "[1]", "value": "96.68 ± 4.25", "unit": "mg/dL"}, {"measurement": "Blood glucose level (6 h)", "setting": "[1]", "value": "80.16 ± 5.01", "unit": "mg/dL"}]}, {"compound": "Cn1c(=O)c(=O)n(C)c2cc(S(=O)(=O)NNC(=O)NCc3ccccc3)ccc21", "note": "[Compound 10b, N-Benzyl-2-((1,4-dimethyl-2,3-dioxo-1,2,3,4-tetrahydroquinoxalin-6-yl)sulfonyl)hydrazine-1-carboxamide]", "values": [{"measurement": "Blood glucose level (1 h)", "setting": "[1]", "value": "228.71 ± 3.85", "unit": "mg/dL"}, {"measurement": "Blood glucose level (2 h)", "setting": "[1]", "value": "120.09 ± 3.35", "unit": "mg/dL"}, {"measurement": "Blood glucose level (3 h)", "setting": "[1]", "value": "90.66 ± 5.35", "unit": "mg/dL"}, {"measurement": "Blood glucose level (6 h)", "setting": "[1]", "value": "85.66 ± 4.10", "unit": "mg/dL"}]}, {"compound": "Cn1c(=O)c(=O)n(C)c2cc(S(=O)(=O)NNC(=O)NC(=O)c3ccccc3)ccc21", "note": "[Compound 10c, N-Benzoyl-2-((1,4-dimethyl-2,3-dioxo-1,2,3,4-tetrahydroquinoxalin-6-yl)sulfonyl)hydrazine-1-carboxamide]", "values": [{"measurement": "Blood glucose level (1 h)", "setting": "[1]", "value": "225.65 ± 3.85", "unit": "mg/dL"}, {"measurement": "Blood glucose level (2 h)", "setting": "[1]", "value": "155.33 ± 2.78", "unit": "mg/dL"}, {"measurement": "Blood glucose level (3 h)", "setting": "[1]", "value": "137.34 ± 9.48", "unit": "mg/dL"}, {"measurement": "Blood glucose level (6 h)", "setting": "[1]", "value": "104.08 ± 3.35", "unit": "mg/dL"}]}, {"compound": "Cn1c(=O)c(=O)n(C)c2cc(S(=O)(=O)NNC(=O)Nc3ccc(Cl)cc3)ccc21", "note": "[Compound 10d, N-(4-Chlorophenyl)-2-((1,4-dimethyl-2,3-dioxo-1,2,3,4-tetrahydroquinoxalin-6-yl)sulfonyl)hydrazine-1-carboxamide]", "values": [{"measurement": "DPP-4 suppression activity (in words)", "setting": "DPP-4", "value": "inactive; also recorded: completely lost the activity"}]}, {"compound": "Cn1c(=O)c(=O)n(C)c2cc(S(=O)(=O)NNC(=S)NC3CCCCC3)ccc21", "note": "[Compound 10f, N-Cyclohexyl-2-((1,4-dimethyl-2,3-dioxo-1,2,3,4-tetrahydroquinoxalin-6-yl)sulfonyl)hydrazine-1-carbothioamide]", "values": [{"measurement": "Blood glucose level (1 h)", "setting": "[1]", "value": "237.33 ± 3.85", "unit": "mg/dL"}, {"measurement": "Blood glucose level (2 h)", "setting": "[1]", "value": "127.33 ± 4.23", "unit": "mg/dL"}, {"measurement": "Blood glucose level (3 h)", "setting": "[1]", "value": "100.06 ± 6.29", "unit": "mg/dL"}, {"measurement": "Blood glucose level (6 h)", "setting": "[1]", "value": "89.66 ± 2.27", "unit": "mg/dL"}]}, {"compound": "COc1ccc(NC(=S)NNS(=O)(=O)c2ccc3c(c2)n(C)c(=O)c(=O)n3C)cc1", "note": "[Compound 10h, 2-((1,4-Dimethyl-2,3-dioxo-1,2,3,4-tetrahydroquinoxalin-6-yl)sulfonyl)-N-(4-methoxyphenyl)hydrazine-1-carbothioamide]", "values": [{"measurement": "DPP-4 suppression activity (in words)", "setting": "DPP-4", "value": "inactive; also recorded: completely lost the activity"}]}, {"compound": "CC#CCn1c(N2CCC[C@@H](N)C2)nc2c1c(=O)n(Cc1nc(C)c3ccccc3n1)c(=O)n2C", "note": "[Linagliptin, reference compound]", "values": [{"measurement": "Blood glucose level (1 h)", "setting": "[1]", "value": "220.01 ± 3.85", "unit": "mg/dL"}, {"measurement": "Blood glucose level (2 h)", "setting": "[1]", "value": "120.89 ± 1.76", "unit": "mg/dL"}, {"measurement": "Blood glucose level (3 h)", "setting": "[1]", "value": "85.11 ± 2.39", "unit": "mg/dL"}, {"measurement": "Blood glucose level (6 h)", "setting": "[1]", "value": "85.00 ± 5.15", "unit": "mg/dL"}]}]}
